Yeast life ext: compounds extending yeast replicative lifespan, primary screen, S. cerevisiae, OD615 | inhibition of the nicotinamide effect, % at 10 µM | S. cerevisiae growth with nicotinamide; deaD strain in restrictive glucose medium | AID 775, 2007 | 130,000 compounds, 0.68% hits;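 active = inhibition above a set limit, placed 3 SD over the median of all compounds, cut at about 26% in these data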;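 note: 0% = nicotinamide-treated wells and 100% = cells grown without nicotinamide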
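Measured by: optical density (absorbance) at 615 nm; System: modified budding yeast, DeaD strain; Medium: restrictive CSMM-D dextrose medium; Timing: 4 h preincubation then 48 h treatment at 30 °C.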
MT stabilize HCS: microtubule stabilizers in HeLa cells, primary screen, imaging, high-content imaging; HeLa tubulin immunostaining HCS, 24 h; share of cells brighter than vehicle mean+2SD; AID 2205, 2009; % tubulin-high responders, % at 10 µM; 200,000 compounds, 0.83% hits;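 active = plate Z-score above 3 for both tubulin-high and condensed-nucleus cell shares, with cell loss under 80%, at 10 µM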;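 note: anti alpha tubulin signal scored within the nucleus-defined area of each cell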
b-catenin transl: modulators of beta-catenin nuclear translocation, primary screen, imaging, HeLa cells, immunofluorescence, high-content. nuclear translocation activity, % at 5 µM. 190,000 compounds, 0.3% hits;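 active = nuclear translocation activity above 50% at 5 µM, with a well cell count of 50 or more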;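 note: per-cell ratio of nuclear to cytoplasmic median beta-catenin stain intensity; plate controls were DMSO negative control for no effect and GSK-3 inhibitor IX positive control for full effect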
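Technique: fluorescence imaging of beta-catenin antibody stain plus DAPI / Material: human HeLa cell line / Incubation: compound treatment 24 h, 37°C, 5% CO2 / Read-out basis: % activation of per-cell nuclear versus cytoplasmic median beta-catenin signal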
HMGR II inh: inhibitors of E. faecalis class II HMGR, primary screen, biochemical, Enterococcus faecalis; AID 1066, 2008; inhibition, % at 10 µM; purified E. faecalis HMGR, NADPH absorbance 340 nm kinetic; 190,000 compounds, 0.41% hits;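 active = inhibition above a set limit, the median over all tested compounds plus 3 SD, cut at about 9.5% in these data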;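 note: enzyme runs in reverse so mevalonate oxidation gives rising NADPH absorbance; 0% = complete reaction with DMSO and 100% = background rate lacking mevalonate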
RAM network inh: inhibitors of the yeast RAM network, primary screen, dse1pr::URA3 reporter, 5-FOA selection. S. cerevisiae dse1pr::URA3 reporter, 5-FOA growth OD615, 2 d; analog-sensitive cbk1-as2 kinase mutant strain. inhibition, % at 50 µM. 190,000 compounds, 1.8% hits. AID 868, 2007;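 active = inhibition above a set limit, 3 SD over mean compound inhibition, cut at about 8.4% in these data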;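 note: 0% = DMSO-only wells with no growth and 100% = 10 µM 1-NA-PP1 full growth; inhibition rescues growth on 5-FOA so higher OD means more RAM inhibition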
Yeast growth inh: growth inhibitors of yeast BB579 in restrictive medium, primary screen, yeast lifespan-shortening project, S. cerevisiae | OD615, 48 h | inhibition, % at 10 µM | AID 804, 2007 | 140,000 compounds, 0.51% hits;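 active = inhibition above a set limit, 3 SD over the mean compound inhibition, cut at about 44% in these data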
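Test system: S. cerevisiae DeaD strain BB579 yeast; Medium: restrictive CSMM-D medium; Compound: one dose, 10 µM compound with 0.25% DMSO; Incubation: 4 h cell preincubation, 48 h compound exposure, 30 °C humidified; Signal: OD at 615 nm; Benchmarks: amphotericin B at 10 µg/mL as positive control.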
* hit, by the source's call. Most compounds without a hit are left out; they make up all but 3.5% or so of the library.

Results for CC(=O)Nc1ccc(S(=O)(=O)N2CCN(CC3CC4C=CC3C4)CC2)cc1 (stereo not drawn) ?
MT stabilize HCS: 2; b-catenin transl: 2; HMGR II inh: -1; RAM network inh: 1

What do the screens show for `Cc1ccc([N+](=O)[O-])cc1NC(=O)C(Sc1ccccc1)c1ccccc1` (stereo not drawn)?
Yeast life ext: -1; MT stabilize HCS: 3; b-catenin transl: -1; HMGR II inh: 3; RAM network inh: 9.1*; Yeast growth inh: -53

Results for c1ccc2cc3[nH]c(CN4CCOCC4)nc3cc2c1 ?
MT stabilize HCS: 3; b-catenin transl: 0; HMGR II inh: 10*; RAM network inh: 1; Yeast growth inh: -22

What do the screens show for `O=C(CN1C(=O)COc2ccc(S(=O)(=O)N3CCCC3)cc21)NCc1ccccn1`?
b-catenin transl: -1

What do the screens show for `CC1=CC(C)(C)N(S(=O)(=O)c2ccc(F)cc2)c2ccc(C)cc21`?
Yeast life ext: 8; MT stabilize HCS: 24*; b-catenin transl: 33; HMGR II inh: 1; RAM network inh: 6; Yeast growth inh: -60

What do the screens show for `NC(=O)COC(=O)c1ccc(NS(=O)(=O)c2ccc3c(c2)OCCO3)cc1`?
b-catenin transl: 2

What do the screens show for `CC(C)(C)OC(=O)C(C)(C)O/N=C(\C(=O)O)c1csc(N)n1`?
MT stabilize HCS: 3; b-catenin transl: 0; HMGR II inh: -7; RAM network inh: 1

What do the screens show for `CNc1nc(-c2ccccc2)nc(-c2ccccc2)c1C#N`?
Yeast life ext: -17; MT stabilize HCS: 2; b-catenin transl: 0; HMGR II inh: -5; RAM network inh: 5; Yeast growth inh: -37

How did COc1ccccc1N1CCN(C(=O)C2c3ccccc3Oc3ccccc32)CC1 do in these assays?
Yeast life ext: -13; MT stabilize HCS: 26*; b-catenin transl: 95*; HMGR II inh: -4; RAM network inh: 0; Yeast growth inh: -30

Results for COc1ccc(C(=O)N/N=C/c2sc3ccccc3c2O)cc1 ?
Yeast life ext: -2; MT stabilize HCS: 4; b-catenin transl: -1; HMGR II inh: -1; RAM network inh: 0; Yeast growth inh: 85*

What do the screens show for `CCOC(=O)C1=C(N)n2c(s/c(=C\c3ccco3)c2=O)=C(C(=O)OCC)C1c1ccco1` (stereo not drawn)?
Yeast life ext: -6; MT stabilize HCS: 47*; b-catenin transl: 55*; HMGR II inh: -3; RAM network inh: 6; Yeast growth inh: -49

Results for Cc1ccc(N(C(=O)CS(=O)CC(=O)Nc2ccc(F)cc2)C(C(=O)NC2CCCCC2)c2ccco2)cc1 (stereo not drawn) ?
Yeast life ext: 94*; MT stabilize HCS: 2; b-catenin transl: 1; HMGR II inh: -1; RAM network inh: 1; Yeast growth inh: -23

What do the screens show for `CCNC(=O)CC1C(=O)N(CC)C(=S)N1NC(=O)c1ccccc1` (stereo not drawn)?
b-catenin transl: -1

How did CCCCOC(=O)c1nc[nH]c1C(=O)OCCCC do in these assays?
MT stabilize HCS: 3; b-catenin transl: 0; HMGR II inh: 19*; RAM network inh: 0

How did O=C(CCSc1ccccc1Cl)Nc1cccc([N+](=O)[O-])c1 do in these assays?
Yeast life ext: -6; MT stabilize HCS: 3; b-catenin transl: 4; HMGR II inh: 0; RAM network inh: 8.9*; Yeast growth inh: -60

Results for COc1ccc(CN2C(=O)N(c3ccc(OC)cc3)C(=O)C2CC(=O)Nc2ccccc2)cc1 (stereo not drawn) ?
MT stabilize HCS: 4; b-catenin transl: -1; HMGR II inh: 0; RAM network inh: 9.5*

Results for Cc1ccc(SCCNC(=S)Nc2ccccc2)cc1 ?
Yeast life ext: -14; MT stabilize HCS: 1; b-catenin transl: -1; HMGR II inh: -3; RAM network inh: 1; Yeast growth inh: -40

What do the screens show for `Cc1ccc(OC(=S)Nc2ccc(F)cc2)cc1`?
MT stabilize HCS: 3; HMGR II inh: -1; RAM network inh: 1; Yeast growth inh: -14

Results for O=C(Nc1ccc(Cl)cn1)c1ccc(COc2ccccc2Br)o1 ?
MT stabilize HCS: 2; HMGR II inh: -3; RAM network inh: 11*

Results for CC(C)CNC(=O)COc1ccc(Sc2ccc(OCC(=O)NCC(C)C)cc2)cc1 ?
Yeast life ext: 0; MT stabilize HCS: 4; b-catenin transl: 1; HMGR II inh: -1; RAM network inh: 5; Yeast growth inh: -9

How did COc1ccc(CCNC(=O)c2ccc(N(C)S(=O)(=O)c3ccccc3)cc2)cc1 do in these assays?
b-catenin transl: 0

How did CC(C)c1ccc(-c2nc(N3CCCCC3)[nH]c(=O)c2C#N)cc1 do in these assays?
Yeast life ext: -6; MT stabilize HCS: 1; b-catenin transl: -1; HMGR II inh: -3; RAM network inh: 3; Yeast growth inh: -31

What do the screens show for `CCCc1nc(SCC(=O)Nc2cc(C)on2)c2ccccc2n1`?
Yeast life ext: -21; MT stabilize HCS: 3; b-catenin transl: -2; HMGR II inh: -1; RAM network inh: 1; Yeast growth inh: -35

Results for CCN(CC)c1ccc(/C=C(/C#N)c2nc3ccccc3[nH]2)c(OC(C)C)c1 ?
Yeast life ext: 0; MT stabilize HCS: 60*; HMGR II inh: 0; RAM network inh: 2; Yeast growth inh: -23

How did CCCCn1nnc(NC(=O)c2ccc(-c3cccc(Cl)c3)o2)n1 do in these assays?
Yeast life ext: -19; MT stabilize HCS: 5; HMGR II inh: -5; RAM network inh: 8.4*; Yeast growth inh: -39

What do the screens show for `Cn1c(SCC(=O)N(C2CCCCC2)C2CCCCC2)nnc1-c1cccs1`?
Yeast life ext: 9; MT stabilize HCS: 28*; HMGR II inh: 1; RAM network inh: 1; Yeast growth inh: -26

What do the screens show for `Cc1[nH]n(-c2ccc([N+](=O)[O-])cc2)c(=O)c1N=Nc1nc2ccccc2s1`?
MT stabilize HCS: 6

Results for Cc1cccc(C(=O)NNC(=O)c2ccccc2)c1 ?
Yeast life ext: -5; MT stabilize HCS: 2; b-catenin transl: -4; HMGR II inh: -1; RAM network inh: 2; Yeast growth inh: -42

How did Cc1ccc2sc(N(CCCN(C)C)C(=O)c3ccc(Br)s3)nc2c1C do in these assays?
MT stabilize HCS: 4; b-catenin transl: 0; HMGR II inh: -2; RAM network inh: 1

How did O=C(CCl)Nc1nc(-c2ccco2)c(-c2ccco2)s1 do in these assays?
Yeast life ext: -4; MT stabilize HCS: 3; b-catenin transl: 2; HMGR II inh: 2; RAM network inh: 1; Yeast growth inh: 39
